Measured values published in ChEMBL document CHEMBL1641579, “Synthesis and biological evaluation of 7-substituted-1-(3-bromophenylamino)isoquinoline-4-carbonitriles as inhibitors of myosin light chain kinase and epidermal growth factor receptor” (Bioorg Med Chem, 2011).

Legend:
[1] = biological target: Tyrosine-protein kinase SYK (Homo sapiens) (UniProt P43405); test: Inhibition of SYK assessed as residual activity at 10 uM
How it was run: (§1)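 Panel screen by radioactive kinase assay at a single inhibitor concentration. Score is the percent activity remaining relative to DMSO controls (100%).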

[2] = biological target: Mitogen-activated protein kinase kinase kinase 11 (Homo sapiens) (UniProt Q16584); test: Inhibition of MLK3 assessed as residual activity at 10 uM; how it was run: as §1
[3] = biological target: Mitogen-activated protein kinase 8 (Homo sapiens) (UniProt P45983); test: Inhibition of JNK1 assessed as residual activity at 10 uM
How it was run: (§2)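 Kinase panel screen run as a radioactive activity assay at single compound concentration. Score reported as percent activity remaining relative to DMSO controls (100%).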

[4] = biological target: Tyrosine-protein kinase Yes (Homo sapiens) (UniProt P07947); test: Inhibition of YES1 assessed as residual activity at 10 uM; how it was run: as §1
Tyrosine-protein kinase Yes (Homo sapiens), sequence (P07947 2-543 limits assumed): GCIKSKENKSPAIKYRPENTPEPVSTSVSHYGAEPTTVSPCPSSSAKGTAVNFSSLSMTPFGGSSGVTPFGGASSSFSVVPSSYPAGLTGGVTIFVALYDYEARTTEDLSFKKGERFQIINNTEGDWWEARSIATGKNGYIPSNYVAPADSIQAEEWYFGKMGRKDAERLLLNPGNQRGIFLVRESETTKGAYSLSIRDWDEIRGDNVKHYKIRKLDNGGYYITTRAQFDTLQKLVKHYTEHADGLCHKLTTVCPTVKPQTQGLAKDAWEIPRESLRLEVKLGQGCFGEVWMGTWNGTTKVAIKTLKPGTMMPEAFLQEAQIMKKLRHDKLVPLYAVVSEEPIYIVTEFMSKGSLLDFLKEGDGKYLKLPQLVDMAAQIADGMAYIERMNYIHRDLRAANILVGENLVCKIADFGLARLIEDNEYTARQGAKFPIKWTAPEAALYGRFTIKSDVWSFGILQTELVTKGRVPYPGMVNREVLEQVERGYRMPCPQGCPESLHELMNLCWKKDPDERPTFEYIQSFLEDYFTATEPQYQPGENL

[5] = biological target: T1, Serine/threonine-protein kinase Sgk1 (Homo sapiens) (UniProt O00141); test: Inhibition of SGK1 assessed as residual activity at 10 uM; how it was run: as §1
T1 sequence (whole entry): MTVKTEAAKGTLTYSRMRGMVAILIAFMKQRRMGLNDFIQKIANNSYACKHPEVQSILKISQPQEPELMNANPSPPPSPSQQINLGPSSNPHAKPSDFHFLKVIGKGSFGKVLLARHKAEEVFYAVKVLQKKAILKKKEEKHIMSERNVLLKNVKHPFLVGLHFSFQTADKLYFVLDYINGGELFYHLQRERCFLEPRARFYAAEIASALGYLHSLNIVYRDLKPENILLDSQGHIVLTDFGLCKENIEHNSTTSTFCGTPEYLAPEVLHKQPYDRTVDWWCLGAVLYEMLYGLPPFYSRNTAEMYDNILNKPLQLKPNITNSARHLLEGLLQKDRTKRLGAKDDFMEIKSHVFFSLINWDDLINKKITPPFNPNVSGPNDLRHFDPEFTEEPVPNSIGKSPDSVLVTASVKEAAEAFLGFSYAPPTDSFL

[6] = biological target: Mitogen-activated protein kinase 10 (Homo sapiens) (UniProt P53779); test: Inhibition of JNK3 assessed as residual activity at 10 uM; how it was run: as §2
Mitogen-activated protein kinase 10 (Homo sapiens), sequence (P53779 whole entry): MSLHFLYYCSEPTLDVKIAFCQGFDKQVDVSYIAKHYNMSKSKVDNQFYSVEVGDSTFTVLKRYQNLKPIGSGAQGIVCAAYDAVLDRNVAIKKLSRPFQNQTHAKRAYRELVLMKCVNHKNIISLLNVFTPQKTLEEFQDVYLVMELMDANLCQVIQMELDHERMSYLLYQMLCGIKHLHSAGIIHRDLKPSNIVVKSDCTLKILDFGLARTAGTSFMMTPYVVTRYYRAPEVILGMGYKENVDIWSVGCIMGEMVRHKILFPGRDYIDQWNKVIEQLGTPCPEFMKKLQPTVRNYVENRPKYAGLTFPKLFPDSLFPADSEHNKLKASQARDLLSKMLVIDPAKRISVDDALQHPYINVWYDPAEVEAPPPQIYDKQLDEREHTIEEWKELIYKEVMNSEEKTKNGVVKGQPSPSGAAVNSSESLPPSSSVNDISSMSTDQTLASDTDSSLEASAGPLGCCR

[7] = biological target: Calcium/calmodulin-dependent protein kinase kinase 2 (Homo sapiens) (UniProt Q96RR4); test: Inhibition of CAMKKbeta assessed as residual activity at 10 uM; how it was run: as §2
Calcium/calmodulin-dependent protein kinase kinase 2 (Homo sapiens), sequence (Q96RR4 2-588 limits assumed): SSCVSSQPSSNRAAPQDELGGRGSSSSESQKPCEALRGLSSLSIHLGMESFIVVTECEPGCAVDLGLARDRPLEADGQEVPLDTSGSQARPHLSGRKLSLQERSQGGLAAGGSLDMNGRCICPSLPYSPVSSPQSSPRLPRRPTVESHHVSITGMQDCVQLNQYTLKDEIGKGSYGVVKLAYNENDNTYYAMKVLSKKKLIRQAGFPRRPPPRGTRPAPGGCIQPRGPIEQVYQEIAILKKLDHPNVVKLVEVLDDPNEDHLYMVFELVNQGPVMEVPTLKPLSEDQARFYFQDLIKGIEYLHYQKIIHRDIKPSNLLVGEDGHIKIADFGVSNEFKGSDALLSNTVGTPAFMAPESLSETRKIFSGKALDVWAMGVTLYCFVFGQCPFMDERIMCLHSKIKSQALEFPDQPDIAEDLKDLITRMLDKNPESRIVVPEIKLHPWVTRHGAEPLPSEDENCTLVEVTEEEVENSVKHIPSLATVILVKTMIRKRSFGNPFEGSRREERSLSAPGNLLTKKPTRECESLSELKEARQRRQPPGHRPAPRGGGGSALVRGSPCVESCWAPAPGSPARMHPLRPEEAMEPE

[8] = Inhibition of CK2 assessed as residual activity at 10 uM; how it was run: as §2
[9] = biological target: Protein kinase C alpha type (Homo sapiens) (UniProt P17252); test: Inhibition of PKCalpha assessed as residual activity at 10 uM; how it was run: as §1
[10] = biological target: Maternal embryonic leucine zipper kinase (Homo sapiens) (UniProt Q14680); test: Inhibition of MELK assessed as residual activity at 10 uM; how it was run: as §2
Maternal embryonic leucine zipper kinase (Homo sapiens), sequence (Q14680 whole entry, looked up): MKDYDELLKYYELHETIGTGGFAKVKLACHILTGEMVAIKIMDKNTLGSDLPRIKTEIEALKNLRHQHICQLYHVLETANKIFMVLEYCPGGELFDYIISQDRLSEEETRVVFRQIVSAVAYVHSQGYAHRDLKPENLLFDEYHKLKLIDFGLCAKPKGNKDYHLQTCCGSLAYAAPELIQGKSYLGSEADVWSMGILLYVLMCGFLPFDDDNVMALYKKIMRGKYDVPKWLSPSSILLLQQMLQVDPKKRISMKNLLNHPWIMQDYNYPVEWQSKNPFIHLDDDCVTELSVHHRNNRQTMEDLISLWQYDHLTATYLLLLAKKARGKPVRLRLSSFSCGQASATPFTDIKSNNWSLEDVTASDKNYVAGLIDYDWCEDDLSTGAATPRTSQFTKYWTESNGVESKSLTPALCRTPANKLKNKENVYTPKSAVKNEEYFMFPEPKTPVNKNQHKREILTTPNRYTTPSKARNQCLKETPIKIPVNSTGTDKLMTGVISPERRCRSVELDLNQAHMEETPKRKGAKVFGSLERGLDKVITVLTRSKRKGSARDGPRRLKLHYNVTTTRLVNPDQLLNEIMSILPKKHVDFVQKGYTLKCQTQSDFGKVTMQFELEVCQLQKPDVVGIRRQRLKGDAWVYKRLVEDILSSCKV

[11] = biological target: T2, Mitogen-activated protein kinase 15 (Homo sapiens) (UniProt Q8TD08); test: Inhibition of ERK8 assessed as residual activity at 10 uM; how it was run: as §2
T2 sequence (whole entry): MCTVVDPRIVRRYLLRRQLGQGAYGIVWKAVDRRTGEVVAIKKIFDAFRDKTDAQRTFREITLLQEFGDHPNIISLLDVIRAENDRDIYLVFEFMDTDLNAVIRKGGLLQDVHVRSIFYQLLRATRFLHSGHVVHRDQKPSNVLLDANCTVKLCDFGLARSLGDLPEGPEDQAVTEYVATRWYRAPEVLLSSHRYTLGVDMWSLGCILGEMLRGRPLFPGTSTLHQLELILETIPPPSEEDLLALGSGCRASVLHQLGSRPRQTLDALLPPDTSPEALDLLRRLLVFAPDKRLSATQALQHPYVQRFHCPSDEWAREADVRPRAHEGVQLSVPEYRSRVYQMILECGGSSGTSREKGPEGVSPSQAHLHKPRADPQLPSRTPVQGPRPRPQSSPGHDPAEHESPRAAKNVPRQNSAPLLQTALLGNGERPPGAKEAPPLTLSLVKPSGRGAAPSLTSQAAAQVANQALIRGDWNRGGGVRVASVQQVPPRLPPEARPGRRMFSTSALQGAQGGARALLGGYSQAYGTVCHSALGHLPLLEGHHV

[12] = biological target: Serine/threonine-protein kinase MARK2 (Homo sapiens) (UniProt Q7KZI7); test: Inhibition of MARK2 assessed as residual activity at 10 uM; how it was run: as §2
Serine/threonine-protein kinase MARK2 (Homo sapiens), sequence (Q7KZI7 whole entry): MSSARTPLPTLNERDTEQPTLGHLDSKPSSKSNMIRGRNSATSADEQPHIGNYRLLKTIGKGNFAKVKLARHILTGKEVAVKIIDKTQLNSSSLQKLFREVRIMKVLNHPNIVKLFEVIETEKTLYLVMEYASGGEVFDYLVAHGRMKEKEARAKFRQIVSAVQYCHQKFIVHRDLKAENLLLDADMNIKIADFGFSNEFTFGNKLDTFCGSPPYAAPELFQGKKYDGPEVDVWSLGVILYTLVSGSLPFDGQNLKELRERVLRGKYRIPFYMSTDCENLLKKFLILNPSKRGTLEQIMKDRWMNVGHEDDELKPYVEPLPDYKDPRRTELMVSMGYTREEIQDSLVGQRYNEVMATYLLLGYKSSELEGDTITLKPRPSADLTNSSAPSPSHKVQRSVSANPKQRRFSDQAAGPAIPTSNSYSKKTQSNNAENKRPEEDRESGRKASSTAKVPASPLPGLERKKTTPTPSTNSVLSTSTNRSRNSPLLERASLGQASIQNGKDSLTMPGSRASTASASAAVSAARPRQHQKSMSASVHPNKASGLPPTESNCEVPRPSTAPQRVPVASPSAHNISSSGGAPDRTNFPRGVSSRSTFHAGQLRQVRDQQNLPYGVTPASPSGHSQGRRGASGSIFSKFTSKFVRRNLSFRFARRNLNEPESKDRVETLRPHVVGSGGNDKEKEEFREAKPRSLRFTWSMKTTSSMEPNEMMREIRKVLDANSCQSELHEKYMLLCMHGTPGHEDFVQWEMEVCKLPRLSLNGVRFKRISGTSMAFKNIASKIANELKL

[13] = biological target: Mitogen-activated protein kinase 3 (Homo sapiens) (UniProt P27361); test: Inhibition of ERK1 assessed as residual activity at 10 uM; how it was run: as §2
Mitogen-activated protein kinase 3 (Homo sapiens), sequence (P27361 whole entry): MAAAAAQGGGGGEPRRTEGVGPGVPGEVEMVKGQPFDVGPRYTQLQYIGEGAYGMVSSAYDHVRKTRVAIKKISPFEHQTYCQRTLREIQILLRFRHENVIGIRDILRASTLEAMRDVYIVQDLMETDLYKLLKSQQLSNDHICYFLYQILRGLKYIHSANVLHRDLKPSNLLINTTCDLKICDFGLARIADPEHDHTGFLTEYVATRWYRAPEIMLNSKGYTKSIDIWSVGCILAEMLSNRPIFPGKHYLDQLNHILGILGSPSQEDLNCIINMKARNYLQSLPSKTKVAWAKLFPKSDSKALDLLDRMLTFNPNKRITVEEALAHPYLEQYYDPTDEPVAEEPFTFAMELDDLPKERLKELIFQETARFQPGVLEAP

[14] = biological target: Serine/threonine-protein kinase pim-2 (Homo sapiens) (UniProt Q9P1W9); test: Inhibition of PIM2 assessed as residual activity at 10 uM; how it was run: as §1
Serine/threonine-protein kinase pim-2 (Homo sapiens), sequence (Q9P1W9 whole entry, looked up): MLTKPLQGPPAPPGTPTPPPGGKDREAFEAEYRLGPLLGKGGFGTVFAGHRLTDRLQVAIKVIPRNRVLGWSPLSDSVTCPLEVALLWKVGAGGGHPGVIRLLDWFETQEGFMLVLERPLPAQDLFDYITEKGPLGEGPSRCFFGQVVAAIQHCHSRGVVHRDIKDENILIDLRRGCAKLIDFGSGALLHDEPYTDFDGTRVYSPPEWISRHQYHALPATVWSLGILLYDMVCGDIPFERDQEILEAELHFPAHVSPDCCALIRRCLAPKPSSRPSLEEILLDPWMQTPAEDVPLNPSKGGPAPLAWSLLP

[15] = biological target: MAP kinase-interacting serine/threonine-protein kinase 2 (Homo sapiens) (UniProt Q9HBH9); test: Inhibition of MNK2 assessed as residual activity at 10 uM; how it was run: as §1
[16] = biological target: T3, MAP kinase-activated protein kinase 5 (Homo sapiens) (UniProt Q8IW41); test: Inhibition of PRAK assessed as residual activity at 10 uM; how it was run: as §1
T3 sequence (whole entry): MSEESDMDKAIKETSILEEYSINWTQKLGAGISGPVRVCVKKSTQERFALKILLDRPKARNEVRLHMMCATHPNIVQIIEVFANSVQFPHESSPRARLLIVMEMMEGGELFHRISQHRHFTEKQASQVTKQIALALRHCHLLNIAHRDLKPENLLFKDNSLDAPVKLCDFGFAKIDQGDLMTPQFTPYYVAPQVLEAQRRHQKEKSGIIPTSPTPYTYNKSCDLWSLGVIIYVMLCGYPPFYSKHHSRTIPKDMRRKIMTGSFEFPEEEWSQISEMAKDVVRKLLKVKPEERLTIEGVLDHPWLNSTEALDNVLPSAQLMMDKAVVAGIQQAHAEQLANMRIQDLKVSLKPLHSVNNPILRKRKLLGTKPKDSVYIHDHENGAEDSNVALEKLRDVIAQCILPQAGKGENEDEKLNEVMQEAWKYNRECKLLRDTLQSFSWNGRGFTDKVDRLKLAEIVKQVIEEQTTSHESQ

[17] = biological target: Serine/threonine-protein kinase pim-3 (Homo sapiens) (UniProt Q86V86); test: Inhibition of PIM3 assessed as residual activity at 10 uM; how it was run: as §1

Activity [1]	Activity [2]	Activity [3]	Activity [4]	Activity [5]	Activity [6]	Activity [7]	Activity [8]	Activity [9]	Activity [10]	Activity [12]	Activity [13]	Activity [14]	Activity [15]	Activity [16]	Activity [17]	Structure (SMILES)	Activity [11]
64%	100%	97%	36%	82%	100%	92%	100%	70%	80%	100%	93%	89%	100%	100%	46%	CN(C)CCCC(=O)Nc1ccc2c(C#N)cnc(Nc3cccc(Br)c3)c2c1	75%
61%	86%	91%	32%	82%	83%	91%	99%	69%	75%	90%	83%	89%	92%	88%	59%	CN(C)C/C=C/C(=O)Nc1ccc2c(C#N)cnc(Nc3cccc(Br)c3)c2c1	78%
77%	87%	99%	36%	91%	95%	87%	90%	71%	89%	100%	85%	92%	85%	100%	68%	CN1CCN(CCC(=O)Nc2ccc3c(C#N)cnc(Nc4cccc(Br)c4)c3c2)CC1	72%
